Test results taken from ChEMBL document CHEMBL5620421, “2,6-Disubstituted 7-(naphthalen-2-ylmethyl)-7H-purines as a new class of potent antitubercular agents inhibiting DprE1” (Eur J Med Chem, 2023).
In brackets after ≈: the same amount, converted by molar mass. Activity calls are given as the source filed them. No cut-off for these calls is given here.

What was measured:
[1] = Half life in human liver microsomes at 3 uM incubated for 5 to 45 min in presence of NADPH by LC-MS analysis; format: ADME, Microsome; settings: time 5-45 min
Mycobacterium kansasii [2] = assay: Antitubercular activity against Mycobacterium kansasii CNCTC My 235/80 assessed as inhibition of bacterial growth measured after 14 days of incubation by Sulas semisynthetic medium based assay; format: functional; settings: CNCTC My 235/80, 336 h, time 14 day
Outline: (§1)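 Micromethod in Sula's semisynthetic medium. MIC is the lowest concentration inhibiting >99% of the mycobacterial population. Isoniazid was the standard.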

Mycobacterium avium [3] = assay: Antitubercular activity against Mycobacterium avium CNCTC My 330/88 assessed as inhibition of bacterial growth measured after 14 days of incubation by Sulas semisynthetic medium based assay; format: functional; settings: CNCTC My 330/88, 336 h, time 14 day
Outline: (§2)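 M. avium was tested by the micromethod in Sula's semisynthetic medium. Compounds in DMSO at 1000 to 0.5 μmol/L. Incubation at 37 °C, read at 14 and 21 days. MIC is the lowest concentration giving >99% growth inhibition.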

HepG2 [4] = assay: Cytotoxicity against human HepG2 cells incubated for 24 hrs by MTT assay; format: functional, cell-based; settings: HepG2, 24 h
Outline: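 HepG2 cells in DMEM with 10% FBS, seeded at 15 × 10³ cells/well and attached overnight. Exposed for 24 h to serial dilutions prepared from DMSO stocks, final DMSO ≤1%. Then given fresh medium with 0.5 mg/mL MTT for 1 h at 37 °C. Formazan dissolved in DMSO and read at 570 nm. IC50 from 4-parameter nonlinear regression; three independent experiments in triplicate, mean ± SD.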

[5] = tested on: Mycobacterium tuberculosis; assay: Antimycobacterial activity against XDR clinical isolate Mycobacterium tuberculosis 234/2005 assessed as inhibition of mycobacterial growth measured after 14 to 21 days of incubation by Sulas semisynthetic medium based assay; format: functional; settings: time 14-21 day
Outline: (§3)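 Clinical MDR/XDR M. tuberculosis isolates were tested by the Sula's semisynthetic medium micromethod. Compounds in DMSO at 1000 to 0.5 μmol/L, in twofold-type steps. Incubation at 37 °C, read at 14 and 21 days. MIC99 is the lowest concentration inhibiting >99% of growth. Drug resistance or susceptibility of each isolate is to amikacin, clofazimine, gentamicin, ofloxacin, streptomycin and the others listed.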

[6] = tested on: Mycobacterium tuberculosis; assay: Antimycobacterial activity against XDR clinical isolate Mycobacterium tuberculosis PRAHA 131 assessed as inhibition of mycobacterial growth measured after 14 to 21 days of incubation by Sulas semisynthetic medium based assay; format: functional; settings: time 14-21 day; outline: as §3
Klebsiella pneumoniae = assay: Antibacterial activity against ESBL negative Klebsiella pneumoniae C1950 assessed as inhibition of bacterial growth incubated for 24 to 48 hrs by microdilution broth method; format: functional, organism-based; settings: time 24-48 hrs
Outline: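 Clinical isolates kept at –70 °C and subcultured twice on Mueller-Hinton agar, using the second subculture. Broth microdilution in Mueller-Hinton broth at pH 7.4 with two-fold serial compound dilutions and DMSO ≤1% final. Inoculum was 10 μL of a 1.5 × 10⁸ CFU/mL suspension. Incubated at 36 °C ± 1 °C and read at 24 h and 48 h. MIC taken as 95% growth inhibition.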

Mycobacterium kansasii [7] = assay: Antitubercular activity against Mycobacterium kansasii CNCTC My 235/80 assessed as inhibition of bacterial growth measured after 21 days of incubation by Sulas semisynthetic medium based assay; format: functional; settings: CNCTC My 235/80, 504 h, time 21 day; outline: as §1
[8] = tested on: Mycobacterium tuberculosis; assay: Antitubercular activity against Mycobacterium tuberculosis CNCTC My 331/88 (H37Rv) assessed as inhibition of bacterial growth measured after 21 days of incubation by Sulas semisynthetic medium based assay; format: functional; settings: 504 h, time 21 day
Outline: (§4)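 Micromethod MIC in Sula's semisynthetic medium. MIC is the lowest concentration inhibiting >99% of the mycobacterial population. Isoniazid was the standard drug.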

Staphylococcus aureus = assay: Antibacterial activity against methicilin-resistant Staphylococcus aureus C1923 assessed as inhibition of bacterial growth incubated for 24 to 48 hrs by microdilution broth method; format: functional, organism-based; settings: time 24-48 hrs
Outline: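 Clinical isolates, stored at −70 °C, were passaged twice on Mueller-Hinton agar. Broth microdilution in Mueller-Hinton broth, pH 7.4, with twofold serial dilutions. DMSO was at most 1% final. Inoculum 1.5 × 10⁸ CFU/mL suspension. MIC is 95% growth inhibition, read after 24 and 48 h at 36 °C.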

[9] = tested on: Mycobacterium tuberculosis; assay: Antimycobacterial activity against MDR clinical isolate Mycobacterium tuberculosis PRAHA 131 assessed as inhibition of mycobacterial growth measured after 14 to 21 days of incubation by Sulas semisynthetic medium based assay; format: functional; settings: time 14-21 day; outline: as §3
[10] = tested on: Mycobacterium tuberculosis; assay: Antimycobacterial activity against MDR clinical isolate Mycobacterium tuberculosis 9449/2007 assessed as inhibition of mycobacterial growth measured after 14 to 21 days of incubation by Sulas semisynthetic medium based assay; format: functional; settings: time 14-21 day; outline: as §3
Mycobacterium avium [11] = assay: Antitubercular activity against Mycobacterium avium CNCTC My 330/88 assessed as inhibition of bacterial growth measured after 21 days of incubation by Sulas semisynthetic medium based assay; format: functional; settings: CNCTC My 330/88, 504 h, time 21 day; outline: as §2
[12] = tested on: Mycobacterium tuberculosis; assay: Antimycobacterial activity against XDR clinical isolate Mycobacterium tuberculosis PRAHA 4 assessed as inhibition of mycobacterial growth measured after 14 to 21 days of incubation by Sulas semisynthetic medium based assay; format: functional; settings: time 14-21 day; outline: as §3
[13] = tested on: Mycobacterium tuberculosis; assay: Antitubercular activity against Mycobacterium tuberculosis CNCTC My 331/88 (H37Rv) assessed as inhibition of bacterial growth measured after 14 days of incubation by Sulas semisynthetic medium based assay; format: functional; settings: 336 h, time 14 day; outline: as §4
[14] = tested on: Mycobacterium tuberculosis; assay: Antimycobacterial activity against MDR clinical isolate Mycobacterium tuberculosis PRAHA 4 assessed as inhibition of mycobacterial growth measured after 14 to 21 days of incubation by Sulas semisynthetic medium based assay; format: functional; settings: time 14-21 day; outline: as §3
H9c2 [15] = assay: Cytotoxicity against rat H9c2 cells assessed as cell viability at 50 uM incubated for 72 hrs by MTT spectrophotometric analysis relative to control; format: functional; settings: read-out: Activity
Outline: (§5)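 HepG2 or rat H9c2 cells in DMEM with FBS, seeded at 10,000 cells/well. Treated 24 h later for 72 h, with 0.1% DMSO vehicle and 1% Triton X-100 as controls. MTT added (3 mg/mL solution) for 2 h at 37 °C, then cells lysed in isopropanol/0.1 M HCl/5% Triton X-100. Read at 570 nm minus 690 nm. Viability expressed as % of vehicle; IC50 derived where reached. At least four independent experiments.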

HepG2 [16] = assay: Cytotoxicity against human HepG2 cells assessed as cell viability at 50 uM incubated for 72 hrs by MTT spectrophotometric analysis relative to control; format: functional; settings: read-out: Activity; outline: as §5
HepG2 [17] = assay: Cytotoxicity against human HepG2 cells assessed as cell viability incubated for 72 hrs by MTT spectrophotometric analysis; format: functional, cell-based; settings: HepG2, 72 h; outline: as §5
H9c2 [18] = assay: Cytotoxicity against rat H9c2 cells assessed as cell viability incubated for 72 hrs by MTT spectrophotometric analysis; format: functional, cell-based; settings: H9c2, 72 h; outline: as §5

SMILES | half-life at 3 µM [1] [min] | MIC99 (Mycobacterium kansasii [2]) [µM] | MIC99 (Mycobacterium avium [3]) [µM] | IC50 (HepG2 [4]) [µM] | MIC99 [5] [µM] | MIC99 [6] [µM] | Activity (Klebsiella pneumoniae) | MIC99 (Mycobacterium kansasii [7]) [µM] | MIC99 [8] [µM] | Activity (Staphylococcus aureus) | MIC99 [9] [µM] | MIC99 [10] [µM] | MIC99 (Mycobacterium avium [11]) [µM] | MIC99 [12] [µM] | MIC99 [13] [µM] | MIC99 [14] [µM] | viability at 50 µM (H9c2 [15]) [%] | viability at 50 µM (HepG2 [16]) [%] | IC50 (HepG2 [17]) [µM] | IC50 (H9c2 [18]) [µM]
c1ccc2cc(Cn3cnc4nc(N5CCOCC5)nc(NC5CCC5)c43)ccc2c1 | 37.9 | 8 (≈ 3.32 µg/mL) | 250 (≈ 104 µg/mL) | 33 | 8 (≈ 3.32 µg/mL) | 8 (≈ 3.32 µg/mL) | inactive | 8 (≈ 3.32 µg/mL) | 4 (≈ 1.66 µg/mL) | Active | 4 (≈ 1.66 µg/mL) | 4 (≈ 1.66 µg/mL) | 500 (≈ 207 µg/mL) | 8 (≈ 3.32 µg/mL) | 2 (≈ 0.829 µg/mL) | 4 (≈ 1.66 µg/mL) | – | – | – | –
CCOc1nc(N2CCOCC2)nc2ncn(Cc3ccc4ccccc4c3)c12 | 56.8 | 16 (≈ 6.23 µg/mL) | > 500 | 43.5 | – | 4 (≈ 1.56 µg/mL) | inactive | 16 (≈ 6.23 µg/mL) | 2 (≈ 0.779 µg/mL) | inactive | 2 (≈ 0.779 µg/mL) | 2 (≈ 0.779 µg/mL) | > 500 | – | 1 (≈ 0.389 µg/mL) | – | 94.8 | 23.5 | 33.1 | > 50
O=c1[nH]c(N2CCOCC2)nc2ncn(Cc3ccc4ccccc4c3)c12 | 110 | 64 (≈ 23.1 µg/mL) | > 500 | > 125 | 32 (≈ 11.6 µg/mL) | 32 (≈ 11.6 µg/mL) | inactive | 125 (≈ 45.2 µg/mL) | 4 (≈ 1.45 µg/mL) | inactive | 32 (≈ 11.6 µg/mL) | 32 (≈ 11.6 µg/mL) | > 500 | 32 (≈ 11.6 µg/mL) | 4 (≈ 1.45 µg/mL) | 16 (≈ 5.78 µg/mL) | 86 | 60.5 | 59 | > 50
Nc1nc(N2CCOCC2)nc2ncn(Cc3ccc4ccccc4c3)c12 | 82.5 | 16 (≈ 5.77 µg/mL) | > 500 | > 125 | – | 4 (≈ 1.44 µg/mL) | inactive | 16 (≈ 5.77 µg/mL) | 2 (≈ 0.721 µg/mL) | inactive | 2 (≈ 0.721 µg/mL) | 2 (≈ 0.721 µg/mL) | > 500 | – | 1 (≈ 0.36 µg/mL) | – | 91.7 | 77 | > 50 | > 50
COc1nc(N2CCOCC2)nc2ncn(Cc3ccc4ccccc4c3)c12 | – | 32 (≈ 12 µg/mL) | 250 (≈ 93.9 µg/mL) | 64.3 | 16 (≈ 6.01 µg/mL) | 16 (≈ 6.01 µg/mL) | inactive | 64 (≈ 24 µg/mL) | 4 (≈ 1.5 µg/mL) | inactive | 8 (≈ 3 µg/mL) | 8 (≈ 3 µg/mL) | 500 (≈ 188 µg/mL) | 16 (≈ 6.01 µg/mL) | 2 (≈ 0.751 µg/mL) | 8 (≈ 3 µg/mL) | 92.6 | 66.4 | > 50 | > 50
O=c1[nH]c(N2CCCCC2)nc2ncn(Cc3ccc4ccccc4c3)c12 | 17.8 | > 500 | > 500 | 87.2 | 16 (≈ 5.75 µg/mL) | 16 (≈ 5.75 µg/mL) | inactive | > 500 | 4 (≈ 1.44 µg/mL) | inactive | 8 (≈ 2.88 µg/mL) | 8 (≈ 2.88 µg/mL) | > 500 | 16 (≈ 5.75 µg/mL) | 2 (≈ 0.719 µg/mL) | 8 (≈ 2.88 µg/mL) | 79.4 | 42.2 | 54.8 | > 50
c1ccc(CNc2nc(N3CCOCC3)nc3ncn(Cc4ccc5ccccc5c4)c23)cc1 | 19.3 | 4 (≈ 1.8 µg/mL) | 64 (≈ 28.8 µg/mL) | 33.8 | 4 (≈ 1.8 µg/mL) | 4 (≈ 1.8 µg/mL) | inactive | 8 (≈ 3.6 µg/mL) | 4 (≈ 1.8 µg/mL) | inactive | 4 (≈ 1.8 µg/mL) | 4 (≈ 1.8 µg/mL) | 64 (≈ 28.8 µg/mL) | 4 (≈ 1.8 µg/mL) | 2 (≈ 0.901 µg/mL) | 4 (≈ 1.8 µg/mL) | – | – | – | –
CCNc1nc(N2CCOCC2)nc2ncn(Cc3ccc4ccccc4c3)c12 | 51.3 | 8 (≈ 3.11 µg/mL) | 250 (≈ 97.1 µg/mL) | 63.9 | – | 4 (≈ 1.55 µg/mL) | inactive | 8 (≈ 3.11 µg/mL) | 1 (≈ 0.388 µg/mL) | inactive | 2 (≈ 0.777 µg/mL) | 2 (≈ 0.777 µg/mL) | 250 (≈ 97.1 µg/mL) | – | 1 (≈ 0.388 µg/mL) | – | 88 | 66.9 | > 50 | > 50
O=c1[nH]c(N2CCSCC2)nc2ncn(Cc3ccc4ccccc4c3)c12 | 10.9 | 64 (≈ 24.2 µg/mL) | > 500 | > 32 | 16 (≈ 6.04 µg/mL) | 16 (≈ 6.04 µg/mL) | inactive | 125 (≈ 47.2 µg/mL) | 4 (≈ 1.51 µg/mL) | inactive | 8 (≈ 3.02 µg/mL) | 8 (≈ 3.02 µg/mL) | > 500 | 16 (≈ 6.04 µg/mL) | 2 (≈ 0.755 µg/mL) | 8 (≈ 3.02 µg/mL) | 97.1 | 72.9 | > 50 | > 50
